This passage reports Activity, GI50 and ΔTm results from ChEMBL document CHEMBL1667800, “Synthesis, DNA/RNA affinity and antitumour activity of new aromatic diamidines linked by 3,4-ethylenedioxythiophene” (Eur J Med Chem, 2011).

Data set [1] deals with Calf thymus DNA. The data set is described as follows: Binding affinity to calf thymus DNA assessed as hyperchromic effect at compound over DNA molar ratio of 0.4 by UV-Vis spectra. The data set is classed as nucleic-acid assay. The settings on record: Bos taurus; in the assay text read “hypochromic effect” for “hyperchromic effect”. In a few lines:
(§1)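 UV-Vis titration of compound (c = 1.97 × 10^-5 mol dm^-3 in the shown example) with ct-DNA. Na-cacodylate buffer, pH 7.0, I = 0.05 mol dm^-3, 1 cm quartz cuvette. Absorbance at the maximum was tracked against c(ct-DNA). Ks and n were obtained by non-linear least-squares Scatchard fitting.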

Data set [2] in a line: Cytotoxicity against MDCK cells after 72 hrs by MTT assay. The data set is classed as cell-based, Canis lupus familiaris. The settings on record: dog. A digest of the protocol: (§2)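 Cells were seeded at 2 × 10^4 cells/mL and attached overnight at 37 °C, 5% CO2. They were then exposed for 72 h to compounds from aqueous stocks (working solutions 10^-3–10^-6 mol dm^-3). MTT was added for 4 h at 37 °C, formazan dissolved in DMSO, and absorbance read at 570 nm. GI50 is the mean ± SD of three independent experiments run in triplicate.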
Background: Formazan colour is commonly taken as a measure of viable cells.

A further data set concerns AGS. Put plainly: Cytotoxicity against human AGS cells after 72 hrs by MTT assay. The format is functional. In a few lines:
as §2

Another data set concerns Caco-2. The data set is described as follows: Cytotoxicity against human Caco2 cells after 72 hrs by MTT assay. The data set is classed as functional. To be noted: Caco-2, 72 h. In a few lines: as §2
The next data set deals with HEp-2. The data set is described as follows: Cytotoxicity against human Hep2 cells after 72 hrs by MTT assay. The data set is classed as functional. To be noted: HEp-2, 72 h. In a few lines: as §2
The subject of a further data set is MIA PaCa-2. Put plainly: Cytotoxicity against human MIAPaCa2 cells after 72 hrs by MTT assay. The format is functional. To be noted: MIA PaCa-2, 72 h. In a few lines:
as §2

Data set [3] deals with Calf thymus DNA. Put plainly: Binding affinity to calf thymus DNA assessed as melting temperature at compound over DNA molar ratio of 0.2 at pH 7 by thermal denaturation assay. The data set is classed as nucleic-acid assay. The settings on record: Bos taurus. A digest of the protocol: (§3)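 Thermal melting of ds-polynucleotide (ct-DNA or poly A-poly U) alone and with compound at the given r, Na-cacodylate pH 7.0, I = 0.05 mol dm^-3. Absorbance at 260 nm was followed versus temperature, with compound absorbance subtracted and the curve normalized. Tm was taken from the first-derivative maximum or by tangent. ΔTm = Tm(complex) − Tm(free nucleic acid).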

Data set [4] deals with Calf thymus DNA. Put plainly: Binding affinity to calf thymus DNA assessed as melting temperature at compound over DNA molar ratio of 0.3 at pH 7 by thermal denaturation assay. The format is nucleic-acid assay. The settings on record: Bos taurus. In a few lines:
as §3

For data set [5], the system named is Nucleic Acid. The data set is described as follows: Binding affinity to ds-RNA assessed as RNA CD band at compound over RNA molar ratio of < 0.2 by circular dichroism titration. The format is nucleic-acid assay. A digest of the protocol:
(§4)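 CD titration of polynucleotide (2.0 × 10^-5 mol dm^-3, as phosphate) with added compound over a range of r = [compound]/[polynucleotide]. Na-cacodylate buffer, pH 7.0, I = 0.05 mol dm^-3, 1 cm quartz cuvette. ct-DNA was sonicated and filtered before use. Changes in the polynucleotide CD band and induced CD bands were followed.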
A general note: CD spectra are sensitive to the conformation of chiral molecules.

Data set [6] concerns Nucleic Acid. Put plainly: Binding affinity to polu A-poly U assessed as melting temperature at compound over DNA molar ratio of 0.3 at pH 7 by thermal denaturation assay. The data set is classed as nucleic-acid assay. A digest of the protocol:
as §3

The subject of data set [7] is Calf thymus DNA. The data set is described as follows: Binding affinity to calf thymus DNA assessed as DNA CD band at compound over DNA molar ratio of > 0.3 by circular dichroism titration. The data set is classed as nucleic-acid assay. The settings on record: Bos taurus. A digest of the protocol:
as §4

For another data set, the system named is NCI-H358. The data set is described as follows: Cytotoxicity against human NCI-H358 cells after 72 hrs by MTT assay. The data set is classed as functional. To be noted: NCI-H358, 72 h. A digest of the protocol: as §2
In data set [8] the test system is Calf thymus DNA. The data set is described as follows: Binding affinity to calf thymus DNA assessed as melting temperature at compound over DNA molar ratio of 0.1 at pH 7 by thermal denaturation assay. The data set is classed as nucleic-acid assay. To be noted: Bos taurus. In a few lines:
as §3

Another data set concerns MCF7. Put plainly: Cytotoxicity against human MCF7 cells after 72 hrs by MTT assay. The data set is classed as functional. To be noted: MCF7, 72 h. A digest of the protocol:
as §2

The test system of data set [9] is Nucleic Acid. The data set is described as follows: Binding affinity to ds-RNA assessed as RNA CD band at compound over RNA molar ratio of > 0.2 by circular dichroism titration. The format is nucleic-acid assay. A digest of the protocol: as §4
In a further data set the test system is HeLa. The data set is described as follows: Cytotoxicity against human HeLa cells after 72 hrs by MTT assay. The data set is classed as functional. In a few lines: as §2
The test system of data set [10] is Calf thymus DNA. The data set is described as follows: Binding affinity to calf thymus DNA assessed as batochromic effect at compound over DNA molar ratio of 0.2 by UV-Vis spectra. The data set is classed as nucleic-acid assay. The settings on record: Bos taurus. In a few lines:
as §1

The test system of data set [11] is Calf thymus DNA. The data set is described as follows: Binding affinity to calf thymus DNA minor groove assessed as DNA CD band at compound over DNA molar ratio of < 0.2 by circular dichroism titration. The data set is classed as nucleic-acid assay. The settings on record: Bos taurus. A digest of the protocol:
as §4

The subject of data set [12] is Calf thymus DNA. The data set is described as follows: Binding affinity to calf thymus DNA assessed as batochromic effect at compound over DNA molar ratio of 0.2 by fluorimetric titration. The data set is classed as nucleic-acid assay. To be noted: Bos taurus. A digest of the protocol: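 Fluorimetric titration of compound (about 1.0 × 10^-6 mol dm^-3) with ct-DNA. Excitation above 360 nm to avoid inner-filter effects. Na-cacodylate buffer, pH 7.0, I = 0.05 mol dm^-3. Emission at the maximum was plotted against c(ct-DNA). Ks and n were obtained by non-linear Scatchard fitting.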

Data set [13] has as its system Calf thymus DNA. Put plainly: Binding affinity to calf thymus DNA assessed as hyperchromic effect at compound over DNA molar ratio of 0.5 by UV-Vis spectra. To be noted: Bos taurus; in the assay text read “hypochromic effect” for “hyperchromic effect”. The data set is classed as nucleic-acid assay. A digest of the protocol:
as §1

Data set [14] deals with Calf thymus DNA. Put plainly: Binding affinity to calf thymus DNA assessed as hyperchromic effect at compound over DNA molar ratio of 0.2 by UV-Vis spectra. The format is nucleic-acid assay. To be noted: Bos taurus; in the assay text read “hypochromic effect” for “hyperchromic effect”. A digest of the protocol: as §1

Active and inactive are the calls of the source. No cut-off for these calls is given here.

Take `CC(C)NC(=N)c1ccc(-c2sc(-c3ccc(C(=N)NC(C)C)cc3)c3c2OCCO3)cc1`: the outcome in the data set on Calf thymus DNA [1], in the data set with Calf thymus DNA [7], in the data set on Nucleic Acid [9], in the data set on Calf thymus DNA [10], in the data set on Calf thymus DNA [11] and in the data set with Calf thymus DNA [12] was Active. Also, in data set [2], halving of growth (GI50 at 72 h) required 65.3 µM. The concentration for 50% growth inhibition (GI50) (as a rule, the concentration that inhibits growth by half) was determined as 72.3 µM in the data set on AGS; 76.5 µM in the data set on Caco-2; 9 µM in the data set with HEp-2; 13 µM in the data set with MIA PaCa-2; 113 µM with NCI-H358; 67.5 µM in the data set with MCF7. The same molecule registered a 50% growth inhibitory concentration (GI50) with HeLa of 72.3 µM. The ΔTm (as a rule, the shift of the melting midpoint relative to a reference) with Calf thymus DNA [3] is 11.1 °C; in the data set on Calf thymus DNA [4] it was 12.3 °C; with Nucleic Acid [6], 5.8 °C; in the data set with Calf thymus DNA [8], 8.4 °C. For the same molecule, the result in the data set with Nucleic Acid [5] was inactive.
In turn, `N=C(N)c1ccc(-c2sc(-c3ccc(C(=N)N)cc3)c3c2OCCO3)cc1` yielded a GI50 at 72 h in data set [2] of 7.1 µM. Moreover, the concentration for 50% growth inhibition (GI50) in the data set with AGS was determined as 116 µM; in the data set on Caco-2 it was 13 µM; in the data set on HEp-2, 9.3 µM; in the data set with MIA PaCa-2, 9.3 µM; with NCI-H358, 33 µM; in the data set on MCF7 it was 25 µM. Moreover, in the data set on HeLa, the GI50 was 32.3 µM. Besides, the outcome in the data set on Calf thymus DNA [13], in the data set on Calf thymus DNA [7], in the data set with Calf thymus DNA [10], with Calf thymus DNA [11] and in the data set on Calf thymus DNA [12] was Active. In addition, the ΔTm is > 16 °C with Calf thymus DNA [3], > 16 °C in the data set on Calf thymus DNA [4], 12.6 °C with Nucleic Acid [6] and 12.2 °C in the data set on Calf thymus DNA [8]. For the same molecule, the result in the data set with Nucleic Acid [5] was inactive.
Take `c1cc(-c2sc(-c3ccc(C4=NCCCN4)cc3)c3c2OCCO3)ccc1C1=NCCCN1`: the outcome in the data set with Calf thymus DNA [14], in the data set on Calf thymus DNA [7], in the data set with Calf thymus DNA [10], with Calf thymus DNA [11] and with Calf thymus DNA [12] was Active. The molecule also displayed a 50% growth inhibitory concentration (GI50) at 72 h in data set [2] of 82 µM. The GI50 in the data set with AGS came to 81.7 µM; in the data set with Caco-2 it was 101 µM; in the data set with HEp-2 it was 97.7 µM; with MIA PaCa-2 it was 64.7 µM; in the data set with NCI-H358 it was 98.7 µM; in the data set with MCF7, 8.4 µM. In the data set on HeLa, this molecule had a GI50 of 97.5 µM. The ΔTm in the data set on Calf thymus DNA [3] was > 16 °C; in the data set with Calf thymus DNA [4] it was > 16 °C; in the data set with Nucleic Acid [6] it was 8.2 °C; in the data set on Calf thymus DNA [8], 11.8 °C. In the data set with Nucleic Acid [5], the result was inactive.
Consider `N=C(NC1CCCC1)c1ccc(-c2sc(-c3ccc(C(=N)NC4CCCC4)cc3)c3c2OCCO3)cc1`, for which the outcome in the data set on Calf thymus DNA [14], in the data set with Calf thymus DNA [7], in the data set with Calf thymus DNA [10], in the data set with Calf thymus DNA [11] and in the data set with Calf thymus DNA [12] was Active. The GI50 at 72 h in data set [2] worked out at 50 µM. Also, the GI50 was 45 µM with AGS; 41 µM with Caco-2; 61.3 µM with HEp-2; 10.9 µM in the data set on MIA PaCa-2; 62.2 µM in the data set with NCI-H358; 7.8 µM in the data set on MCF7. In the data set with HeLa, this molecule registered a 50% growth inhibitory concentration (GI50) of 26.7 µM. Also, the ΔTm in the data set on Calf thymus DNA [3] is 15.2 °C; in the data set on Calf thymus DNA [4], > 16 °C; in the data set on Nucleic Acid [6], 1.4 °C; in the data set with Calf thymus DNA [8], 12.3 °C. The result with Nucleic Acid [5] was inactive.
`N=C(Nc1ccccc1)c1sc(C(=N)Nc2ccccc2)c2c1OCCO2` had a GI50 at 72 h in [2] of 79.5 µM. The GI50 in the data set on AGS stood at 114 µM; with Caco-2 it was 134 µM; with HEp-2 it was 100 µM; in the data set with MIA PaCa-2, 128 µM; with NCI-H358, 112 µM; in the data set on MCF7, 129 µM. The molecule further had a GI50 in the data set with HeLa of 138 µM. Further, the ΔTm with Calf thymus DNA [4] and with Nucleic Acid [6] was 0 °C each time.
Regarding `CC(C)CNC(=N)c1ccc(-c2sc(-c3ccc(C(=N)NCC(C)C)cc3)c3c2OCCO3)cc1`, the outcome with Calf thymus DNA [14], with Calf thymus DNA [7], with Calf thymus DNA [10], with Calf thymus DNA [11] and in the data set on Calf thymus DNA [12] was Active. Besides, growth in [2] was halved (GI50 at 72 h) at 59.7 µM. In addition, the 50% growth inhibitory concentration (GI50) was 59.3 µM in the data set with AGS; 42.8 µM in the data set with Caco-2; 9.9 µM with HEp-2; 4.9 µM with MIA PaCa-2; 73.3 µM with NCI-H358; 7.3 µM in the data set on MCF7. Besides, in the data set on HeLa, the 50% growth inhibitory concentration (GI50) came to 18.8 µM. Also, the ΔTm in the data set on Calf thymus DNA [3] stood at 9 °C; with Calf thymus DNA [4] it was 15 °C; with Nucleic Acid [6], 5.2 °C; in the data set with Calf thymus DNA [8], 9 °C. Also, the result in the data set with Nucleic Acid [5] was inactive.
